Results of several laboratories.
Each line is one published result; the experiments were not run side by side.
Target: RAC-gamma serine/threonine-protein kinase (AKT3, Homo sapiens, UniProt Q9Y243)

The remaining binding of `O=C(NCCCN1CCOCC1)c1ccc(Nc2ncc(Cl)c(-c3ccc(Cl)s3)n2)cc1` is reported as 100% (binding, competition with immobilised ligand; 1 µM).
For `C[C@@H]1CCN(c2nccc(-c3cnn4ncccc34)n2)C1`, the remaining binding was 78% (binding; 1 µM).
`O=C(NS(=O)(=O)c1ccc(NCC2CCOCC2)c([N+](=O)[O-])c1)c1ccc(N2CCN(Cc3ccc(C(F)(F)F)cc3-c3ccc(Cl)cc3)CC2)cc1Oc1cnc2[nH]ccc2c1` gave a remaining binding of 89% (cell-free assay, competition with immobilised ligand; 1 µM).
With `COc1cnc(Nc2cccc(S(N)(=O)=O)c2)nc1N1CCN(c2ccccc2)C(=O)C1` the remaining binding was 100% (binding, competition with immobilised ligand; 1 µM).
With `Cc1nc(C2CCN(C(=O)c3ccc(OC(F)(F)F)cc3N)CC2)c2ncc(N3CCN(C)CC3)cc2n1` the remaining binding was 95% (cell-free assay, competition with immobilised ligand; 1 µM).
The remaining binding of `O=C(NCC1CCOCC1)c1n[nH]cc1NC(=O)c1c(F)cccc1F` is reported as 90% (binding, competition with immobilised ligand; 1 µM).
For `c1cnn2ncc(-c3ccnc(N4CCC45COC5)n3)c2c1`, the remaining binding was 86% (binding; 1 µM).
With `CCCOc1ccc([C@H]2[C@H](C(=O)O)[C@@H](c3ccc4c(c3)OCO4)CN2CC(=O)Nc2c(CC)cccc2CC)cc1` the remaining binding was 82% (cell-free assay, competition with immobilised ligand; 1 µM).
With `COc1ccnn2ncc(-c3ccnc(N(C)C)n3)c12` the remaining binding was 98% (binding; 1 µM).
`Nc1ncc2c(n1)-c1c([nH]c3ccc(C#CC4CC4)cc13)CCCC2` has a remaining binding of 69% (binding, competition with immobilised ligand; 1 µM).
`Cc1noc([C@H]2C[C@@H](c3ccc(C(F)(F)F)cc3)CN(C(=O)N3CCS(=O)(=O)C3)C2)n1` gave a remaining binding of 100% (cell-free assay, competition with immobilised ligand; 1 µM).
`O=C(NCCCN1CCOCC1)c1ccc(Nc2nccc(-c3cc4ccccc4s3)n2)cc1` gave a remaining binding of 100% (binding, competition with immobilised ligand; 1 µM).
With `CNC(=O)[C@@H]1CC[C@@H](n2c(-c3ccc4cnccc4c3)nc3ccc(C(=O)NCc4cccc(C(N)=O)c4)cc32)C1` the remaining binding was 100% (binding, competition with immobilised ligand; 1 µM).
For `Cc1cnn2ncc(-c3ccnc(N(C)C)n3)c2c1`, the remaining binding was 98% (binding; 1 µM).
`CCC(=O)N[C@H]1CC[C@@H](C(=O)N(C)c2ccc(-c3nc4ccccc4o3)cc2)C1` has a remaining binding of 100% (cell-free assay, competition with immobilised ligand; 1 µM).
With `C=CC(=O)N1CCC(C(=O)NCC(=O)N2CCN(c3nc(-c4cnc(N)nc4C(F)F)nc(N4CCOCC4)n3)CC2)CC1` the remaining binding was 100% (binding, competition with immobilised ligand; 1 µM).
With `N[C@@H]1CCN(c2nccc(-c3cnn4ncccc34)n2)C1` the remaining binding was 95% (binding; 1 µM).
`COc1ccc2c(c1)O[C@H](c1ccc(OC)c(OC)c1)C[C@@H]2NC(=O)C1(c2ccc3c(c2)OC(F)(F)O3)CC1` gave a remaining binding of 100% (cell-free assay, competition with immobilised ligand; 1 µM).
With `F[C@@H]1CCN(c2nccc(-c3cnn4ncccc34)n2)C1` the remaining binding was 93% (binding; 1 µM).
The remaining binding of `Cc1cnc(Nc2ccc(C(=O)N3CCC(N4CCCC4)CC3)cc2)nc1-c1cc2ccccc2s1` is reported as 100% (binding, competition with immobilised ligand; 1 µM).
For `COc1ncc2cc3ccccc3nc2c1C#N`, the remaining binding was 100% (cell-free assay, competition with immobilised ligand; 5 µM).
